The source of these data is ChEMBL document CHEMBL2434885, “cis-Dichloroplatinum(II) complexes tethered to dibenzo[c,h][1,6]naphthyridin-6-ones: synthesis and cytotoxicity in human cancer cell lines in vitro” (Eur J Med Chem, 2013).

Common to all, as to format: functional, cell-based
One test concerns SW480. Briefly: Cytotoxicity against human SW480 cells after 72 hrs by crystal-violet staining-based spectrophotometric analysis. Particulars: SW480, 72 h. The gist of the method:
(§1)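 Subconfluent, exponentially growing, mycoplasma-free monolayers in RPMI 1640 + 10% FBS, 5% CO2. Cells treated 72 h with 0–500 µM (compounds in physiological serum, or in DMF at ≤3% final). Cells then PBS-washed, ethanol-fixed, stained with 1% crystal violet and eluted in 33% acetic acid, with A570 read. Triplicates, three independent experiments. IC50 taken from concentration–response curves as 50% growth inhibition.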

The next test deals with HT-29. Description: Cytotoxicity against human HT-29 cells after 72 hrs by crystal-violet staining-based spectrophotometric analysis. Particulars: HT-29, 72 h. The gist of the method:
as §1

In another test the test system is HCT-116. Briefly: Cytotoxicity against human HCT116 cells after 72 hrs by crystal-violet staining-based spectrophotometric analysis. Particulars: HCT-116, 72 h. The essentials: as §1

For `NCCNCCCCn1c(=O)c2cc([N+](=O)[O-])ccc2c2cnc3cc4c(cc3c21)OCO4`, the results for the 50% inhibitory concentration (IC50) in the test with SW480, in the test with HT-29 and in the test with HCT-116 were 43.7 µM, 41.2 µM and 30.7 µM, respectively.
The like results for `NCCNCCCn1c(=O)c2cc([N+](=O)[O-])ccc2c2cnc3cc4c(cc3c21)OCO4` were, in that order, 30.1 µM, 22.2 µM and 12.2 µM.
Take `NCCNCCCCCn1c(=O)c2cc([N+](=O)[O-])ccc2c2cnc3cc4c(cc3c21)OCO4`: the results for the 50% inhibitory concentration (IC50) in the test on SW480, with HT-29 and in the test with HCT-116 were 50.7 µM, 47.6 µM and 25.2 µM, respectively.
On to `NCCNCCn1c(=O)c2cc([N+](=O)[O-])ccc2c2cnc3cc4c(cc3c21)OCO4`, for which the IC50 (commonly the midpoint of a concentration-inhibition curve) was 40.7 µM in the test with SW480, 43 µM with HT-29 and 25 µM in the test on HCT-116.
Taken in the same sequence, the figures for `NCCNCCCCCCn1c(=O)c2cc([N+](=O)[O-])ccc2c2cnc3cc4c(cc3c21)OCO4` were 24 µM, 30.8 µM and 15.4 µM.
